Results from different studies.
Target: Serine/threonine-protein kinase Nek10 (NEK10, Homo sapiens, UniProt Q6ZWH5)
One construct used (Q6ZWH5 1-1172): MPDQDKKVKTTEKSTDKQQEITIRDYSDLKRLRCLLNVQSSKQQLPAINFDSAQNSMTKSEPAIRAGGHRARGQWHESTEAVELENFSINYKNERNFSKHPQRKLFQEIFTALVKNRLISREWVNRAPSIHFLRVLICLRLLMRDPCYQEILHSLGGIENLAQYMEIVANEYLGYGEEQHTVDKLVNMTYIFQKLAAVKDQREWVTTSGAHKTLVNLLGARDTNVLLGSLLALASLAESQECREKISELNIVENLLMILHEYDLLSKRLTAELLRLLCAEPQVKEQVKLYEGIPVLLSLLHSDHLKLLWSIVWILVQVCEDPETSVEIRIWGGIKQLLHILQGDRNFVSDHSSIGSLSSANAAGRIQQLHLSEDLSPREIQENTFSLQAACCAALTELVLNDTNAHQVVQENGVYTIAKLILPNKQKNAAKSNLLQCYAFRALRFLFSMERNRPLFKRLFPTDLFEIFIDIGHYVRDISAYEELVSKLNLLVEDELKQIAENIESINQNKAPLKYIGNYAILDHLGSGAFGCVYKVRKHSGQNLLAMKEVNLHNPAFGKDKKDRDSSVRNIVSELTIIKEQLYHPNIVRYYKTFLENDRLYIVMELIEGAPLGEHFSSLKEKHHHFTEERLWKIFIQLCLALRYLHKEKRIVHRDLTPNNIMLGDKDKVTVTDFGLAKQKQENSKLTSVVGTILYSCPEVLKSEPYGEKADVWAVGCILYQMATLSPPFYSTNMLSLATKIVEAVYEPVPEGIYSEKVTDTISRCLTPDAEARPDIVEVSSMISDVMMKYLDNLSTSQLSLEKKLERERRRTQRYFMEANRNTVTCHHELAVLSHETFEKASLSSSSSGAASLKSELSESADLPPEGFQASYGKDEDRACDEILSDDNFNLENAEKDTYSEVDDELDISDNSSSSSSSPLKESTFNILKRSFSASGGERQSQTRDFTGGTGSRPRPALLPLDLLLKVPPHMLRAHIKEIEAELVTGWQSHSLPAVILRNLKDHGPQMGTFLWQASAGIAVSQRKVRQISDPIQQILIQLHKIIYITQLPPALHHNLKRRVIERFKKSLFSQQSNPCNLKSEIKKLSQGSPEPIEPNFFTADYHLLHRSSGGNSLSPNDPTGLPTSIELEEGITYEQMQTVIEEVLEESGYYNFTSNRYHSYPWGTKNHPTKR

| SMILES | read-out | method | tested at | remaining binding [%] |
| --- | --- | --- | --- | --- |
| C[C@@H](c1ccc(-n2cnc3c(N)ncnc32)cc1)N1CCc2nn(C)c(Cc3ccccc3)c2C1=O | binding | competition with immobilised ligand | 0.1 µM | 80 |
| O=C(c1ccc(Nc2nccc(-c3cc4ccccc4s3)n2)cc1)N1CCC(N2CCCC2)CC1 | binding | competition with immobilised ligand | 1 µM | 43 |
| C[C@@H](c1cccc(C#N)c1)n1cc(Cl)cc(C(N)=O)c1=N | cell-free assay | competition with immobilised ligand | 1 µM | 91 |
| O=C(NCCCN1CCOCC1)c1ccc(Nc2ncc(Cl)c(-c3ccc(Cl)s3)n2)cc1 | binding | competition with immobilised ligand | 1 µM | 48 |
| C[C@H]1CCN(c2nccc(-c3cnn4ncccc34)n2)C1 | binding |  | 1 µM | 91 |
| CNC(=O)c1ccc(Nc2ncc(C(F)(F)F)c(NCc3nccnc3N(C)S(C)(=O)=O)n2)cc1 | cell-free assay | competition with immobilised ligand | 0.1 µM | 100 |
| C=CC(=O)N1CCC(C(=O)NCC(=O)N2CCN(c3nc(-c4cnc(N)nc4C(F)F)nc(N4CCOCC4)n3)CC2)CC1 | binding | competition with immobilised ligand | 1 µM | 76 |
| FC(F)(F)Oc1cccc(-c2cnc3ccc(-c4ccncc4)nn23)c1 | cell-free assay | competition with immobilised ligand | 5 µM | 28 |
| CCOCCn1cc(C(=O)Nc2ccc(-n3nc(-c4cccnc4)cc3C(F)(F)F)cn2)ccc1=O | cell-free assay | competition with immobilised ligand | 1 µM | 94 |
| COc1cnc(Nc2cccc(S(N)(=O)=O)c2)nc1N1CCN(c2ccccc2)C(=O)C1 | binding | competition with immobilised ligand | 1 µM | 90 |
| O=C(NCC1CCOCC1)c1n[nH]cc1NC(=O)c1c(F)cccc1F | binding | competition with immobilised ligand | 1 µM | 72 |
| CC1CCCN1c1nccc(-c2cnn3ncccc23)n1 (stereo not drawn) | binding |  | 1 µM | 100 |
| Nc1c(C(=O)NCc2ccc(C(=O)NCCCC3CCCCC3)cc2)cnn1-c1ccccc1 | cell-free assay | competition with immobilised ligand | 0.1 µM | 100 |
| COc1ncc2cc3ccccc3nc2c1C#N | cell-free assay | competition with immobilised ligand | 5 µM | 98 |
| CN(CCCC(F)(F)F)c1nccc(-c2cnn3ncccc23)n1 | binding |  | 1 µM | 90 |
| Cc1cnc(Nc2ccc(C(=O)N3CCC(N4CCCC4)CC3)cc2)nc1-c1cc2ccccc2s1 | binding | competition with immobilised ligand | 1 µM | 71 |
| COc1cc(-c2cn(C3CCc4ccccc4N(CC(F)(F)F)C3=O)nn2)ccc1-n1ccc(C)n1 (stereo not drawn) | cell-free assay | competition with immobilised ligand | 1 µM | 81 |
| c1cnn2ncc(-c3ccnc(N4CCC45COC5)n3)c2c1 | binding |  | 1 µM | 98 |
